Results reported in ChEMBL document CHEMBL1821585, “Fluorinated cannabinoid CB2 receptor ligands: synthesis and in vitro binding characteristics of 2-oxoquinoline derivatives” (Bioorg Med Chem, 2011).

Experiments:
[1] = target: T1, Cannabinoid receptor 1 (Homo sapiens, UniProt P21554); assay: Displacement of [3H]CP-55940 from human CB1 receptor expressed in human U87 cells after 1 hr by scintillation counting; assay type: cell-based, U-87MG ATCC
How it was run: (§1)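 Membranes from lentivirally transduced U87 glioblastoma cells stably expressing hCB1 or hCB2, sorted on an mKateS158A co-reporter. Cells at 80–90% confluence were homogenised in 50 mM Tris-HCl, 5 mM MgCl2, 2.5 mM EDTA, pH 7.4. Aliquots of 30–50 μg protein were incubated 1 h at 4°C with 2.8 nM [3H]CP-55,940 plus graded compound concentrations, then GF/C-filtered. Ki was derived from the competition curves.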

[2] = target: T2, Cannabinoid receptor 2 (Homo sapiens, UniProt P34972); assay: Displacement of [3H]CP-55940 from human CB2 receptor expressed in human U87 cells after 1 hr by scintillation counting; assay type: cell-based, U-87MG ATCC; how it was run: as §1
T2 sequence (P34972 whole entry): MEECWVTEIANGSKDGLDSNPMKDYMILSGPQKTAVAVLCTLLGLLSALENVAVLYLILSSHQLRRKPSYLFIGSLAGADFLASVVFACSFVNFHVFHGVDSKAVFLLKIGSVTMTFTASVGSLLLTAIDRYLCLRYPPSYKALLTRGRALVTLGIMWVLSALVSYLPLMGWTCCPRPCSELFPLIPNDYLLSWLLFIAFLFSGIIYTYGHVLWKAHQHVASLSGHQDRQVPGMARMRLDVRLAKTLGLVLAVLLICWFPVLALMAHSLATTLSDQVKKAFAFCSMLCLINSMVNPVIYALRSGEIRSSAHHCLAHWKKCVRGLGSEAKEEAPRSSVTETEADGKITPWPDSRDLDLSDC

[3] = species: Homo sapiens; assay: Selectivity ratio of Ki for human CB1 receptor to Ki for human CB2 receptor
[4] = Selectivity ratio of Ki for CB1 receptor to Ki for CB2 receptor
[5] = target: T2, Cannabinoid receptor 2; assay: Binding affinity to CB2 receptor
[6] = target: T1, Cannabinoid receptor 1; assay: Binding affinity to CB1 receptor

T1 sequence (P21554 whole entry): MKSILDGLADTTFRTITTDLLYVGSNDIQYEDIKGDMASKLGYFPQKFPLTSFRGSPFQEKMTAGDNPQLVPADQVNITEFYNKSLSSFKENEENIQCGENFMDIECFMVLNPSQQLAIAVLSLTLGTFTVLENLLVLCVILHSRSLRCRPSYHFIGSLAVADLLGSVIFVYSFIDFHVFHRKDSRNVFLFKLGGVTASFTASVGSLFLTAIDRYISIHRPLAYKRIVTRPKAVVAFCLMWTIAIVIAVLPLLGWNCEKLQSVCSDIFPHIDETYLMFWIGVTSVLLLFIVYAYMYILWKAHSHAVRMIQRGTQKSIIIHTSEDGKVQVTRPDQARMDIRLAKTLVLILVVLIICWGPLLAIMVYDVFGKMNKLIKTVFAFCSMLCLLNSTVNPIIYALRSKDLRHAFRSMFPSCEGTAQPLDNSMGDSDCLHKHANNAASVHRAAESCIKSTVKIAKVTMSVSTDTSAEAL

SMILES | Ki [1] [µM] | Ki [2] [µM] | Ratio Ki [3] | Ratio Ki [4] | Ki [5] [pM] | other results
CCCCOc1c(OC)ccc2cc(C(=O)NCCF)c(=O)[nH]c12 | > 10 | 0.486 | > 20.5 | – | – | –
COc1ccc2c(c1)c(CCN1CCOCC1)c(C)n2C(=O)c1cccc(Cl)c1Cl | – | – | – | 146 | 14000 | –
COc1ccc2cc(C(=O)NCCF)c(=O)[nH]c2c1OC | > 10 | > 10 | > 1 | – | – | –
COc1ccc2cc(C(=O)NCc3ccc(F)cc3)c(=O)[nH]c2c1OC | > 10 | > 10 | > 1 | – | – | –
CCCCOc1c(OC)ccc2cc(C(=O)O)c(=O)[nH]c12 | – | – | – | 28300 | 32 | –
COc1ccc2cc(C(=O)NCCc3ccc(F)cc3)c(=O)[nH]c2c1OC | > 10 | 0.005 | – | – | – | –
Cc1ccc(Cn2nc(C(=O)N[C@@H]3C(C)(C)[C@@H]4CC[C@@]3(C)C4)cc2-c2ccc(Cl)c(C)c2)cc1 | – | – | – | 32 | – | –
CCCCOc1c(OC)ccc2cc(C(=O)NCCc3ccc(N)cc3)c(=O)[nH]c12 | – | – | – | – | 22300 | IC50 [5]: 0.00158 µM
CCCCCc1cc2cc(C(=O)OC)c(=O)[nH]c2c(O)c1OC | – | – | – | 262000 | 14 | –
CCCCOc1c(OC)ccc2cc(C(=O)NCc3ccc(F)cc3)c(=O)[nH]c12 | > 10 | 0.0028 | > 3570 | – | – | –
CCCCCCC(C)(C)c1cc(OC)c(C2CCCC(C)(O)C2)c(OC)c1 (centres undefined) | – | – | – | 220 | 23000 | Ki [6]: 5.05 µM
CCCCOc1c(OC)ccc2cc(C(=O)NCCc3ccc(F)cc3)c(=O)[nH]c12 | > 10 | 0.0024 | > 4170 | – | – | –
CCCCOc1c(OC)ccc2cc(C(=O)NCCCF)c(=O)[nH]c12 | > 10 | 0.058 | > 172 | – | – | –
CCCCCOc1c(OC)ccc2cc(C(=O)NCCc3ccncc3)c(=O)[nH]c12 | – | – | – | 20800 | 10 | –
CCCOc1c(OC)ccc2cc(C(=O)NCCc3ccc(F)cc3)c(=O)[nH]c12 | – | – | – | 16000 | – | –
CCCCCc1cc2cc(C(=O)NCCc3ccc(F)cc3)c(=O)[nH]c2c(O)c1OC | – | – | – | 66600 | 36 | Ki [6]: 2400 µM
COc1ccc2cc(C(=O)NCC(F)c3ccccc3)c(=O)[nH]c2c1OC (centres undefined) | > 10 | 0.022 | > 454 | – | – | –
CCCCOc1c(OC)c([N+](=O)[O-])cc2cc(C(=O)NCCc3ccc(F)cc3)c(=O)[nH]c12 | > 10 | 0.0014 | > 7140 | – | – | –
CCCCOc1c(OC)ccc2cc(C(=O)NCCc3cn(CCF)nn3)c(=O)[nH]c12 | > 10 | 2.4 | > 4 | – | – | –
CCCCCc1cc2cc(C(=O)NCCc3ccc(F)cc3)c(=O)n(C)c2c(O)c1OC | – | – | – | 20100 | 43 | Ki [6]: 864 µM
CCCCCC(C)(C)c1cc(OC)c2c(c1)OC(C)(C)[C@@H]1CCC(C)=C[C@@H]21 | – | – | – | 170 | – | –
CCCCOc1c(OC)ccc2cc(C(=O)NCc3cn(CCF)nn3)c(=O)[nH]c12 | > 10 | 0.62 | > 16 | – | – | –
Cc1c(C(=O)NN2CCCCC2)nn(-c2ccc(Cl)cc2Cl)c1-c1ccc(Cl)cc1 | – | – | – | 32 | – | –
CCCCCOc1c(OC)ccc2cc(C(=O)NCCN3CCOCC3)c(=O)n(C)c12 | – | – | – | 11000 | – | –
CCCCOc1c(OC)ccc2cc(C(=O)NCC(F)c3ccccc3)c(=O)[nH]c12 (centres undefined) | > 10 | 0.0008 | > 12500 | – | – | –
